Assay results taken from publication PMC6589987 (Therapeutic Advances in Chronic Disease, 2019).
“Also recorded” adds a separate entry of the source. Read-outs that look alike come from different tables or passages of the source.

Experiments:
[1] = after subcutaneous injection; cited from earlier work
[2] = Plasma levodopa pharmacokinetics after inhaled; assay type: in vivo, human; conditions: for AUC: inhaled or intranasal
Method in brief: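 Eight Parkinson's patients, not in the off state, got single morning doses at least 7.5 h after their last home dose, fasting 60 min before to 60 min after. Oral doses were 100/25–250/62.5 mg with decarboxylase inhibitor, normalised to 100 mg. Plasma had glutathione added and was stored at −80°C, then assayed by LC-MS/MS (LOQ 1.0 nmol/l). Half-life came from Cmax and the last concentration.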

[3] = progressed, fluctuating patients; cited from earlier work
[4] = Delivered dose and fine particle dose from the Cyclops inhaler; assay type: physicochemical; conditions: at 4 kPa; laser diffraction
Method in brief: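 Residue left in the inhaler after each patient inhalation was measured by UV spectrophotometry. Delivered dose was calculated as blister dose minus inhaler residue. Fine particle dose (<5 µm) was measured by laser diffraction at 4 kPa.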

[5] = Airway tolerability: spirometry; assay type: in vivo, human
Method in brief: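 Eight patients with Parkinson's disease (not off) inhaled dry-powder levodopa by mouth: 30 mg, then 60 mg (2 × 30 mg). At a third visit they took their regular oral levodopa/decarboxylase inhibitor. Visits were ≥7 days apart, in the morning, ≥7.5 h after the last home dose, with no food for 60 min either side. Spirometry (pneumotachograph, ATS/ERS) was done before and ±35 and 100 min after dosing. FEV1 drop >10% from baseline was deemed relevant. Cough and dyspnoea were queried each session (Borg scale).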

[6] = cited from earlier work

| SMILES | lag time to onset of effect [1] [min] | AUC ([2]; human, plasma, 30 mg) [ng·h/mL] | AUC ([2]; human, plasma, 60 mg) [ng·h/mL] | half-life ([2]; human, plasma, po, mean elimination half-life time, oral administration of levodopa plus decarboxylase inhibitor) [h] | elimination half-life ([2]; inhaled levodopa, both doses, range and mean) [h] | time by which inhaled levodopa is absorbed faster in the blood plasma than oral ([2]; inhaled vs oral) | relative bioavailability of inhaled levodopa in comparison with oral levodopa ([2]; inhaled without carboxylase inhibitor vs oral with carboxylase inhibitor) [%] | mean elimination half-life time ([2]; oral administration of levodopa plus decarboxylase inhibitor) [h] | increase in levodopa effect compartment concentration giving maximum effect on finger tapping [3] [ng/mL] | fine particle dose (<5 µm) [4] | change in lung-function parameters (FEV1, FVC, MEF50) ([5]; after inhalation of 30 mg or 60 mg levodopa, spirometry ±35 and 100 min after administration) | tolerability ([5]; after inhalation, 30 and 60 mg) | change in lung-function parameters (FEV1, FVC, MEF50) ([5]; after oral administration of levodopa) | patients experiencing cough or dyspnoea ([5]; during or after inhalation) | plasma levodopa concentration ([6]; 10 min after 100 mg oral levodopa in the fasted state) | absolute bioavailability ([6]; oral immediate-release levodopa combined with a decarboxylase inhibitor) | absolute bioavailability ([6]; oral immediate-release levodopa) |
| --- | --- | --- | --- | --- | --- | --- | --- | --- | --- | --- | --- | --- | --- | --- | --- | --- | --- |
| CN1CCc2cccc3c2[C@H]1Cc1ccc(O)c(O)c1-3 [apomorphine] | > 20 | – | – | – | – | – | – | – | – | – | – | – | – | – | – | – | – |
| N[C@@H](Cc1ccc(O)c(O)c1)C(=O)O [levodopa, Levodopa] | – | 9.69 | 9.58 | 1.13 ± 0.343 | 0.967 | up to 85 min | 53 | 1.13 | 200 to 400 | 45 % of the delivered dose | No significant change; also recorded: none of the patients | well tolerated | No significant change | none of the patients | around 150 ng/ml | approximately 85% | 40–60% |
